According to ChEMBL document CHEMBL3091323, “Investigation of quinazolines as inhibitors of breast cancer resistance protein (ABCG2)” (Bioorg Med Chem, 2013):
Activity calls are given as the source filed them. The rule behind the calls is not given here.

Experiments:
[1] = target: T1, Broad substrate specificity ATP-binding cassette transporter ABCG2 (Homo sapiens, UniProt Q9UNQ0); assay: Inhibition of human BCRP expressed in MDCK2 cells assessed as Hoechst 33342 accumulation treated 30 mins before Hoechst 33342 addition measured up to 120 mins by fluorescence assay; type: cell-based, MDCK-II
T1 sequence (Q9UNQ0 whole entry): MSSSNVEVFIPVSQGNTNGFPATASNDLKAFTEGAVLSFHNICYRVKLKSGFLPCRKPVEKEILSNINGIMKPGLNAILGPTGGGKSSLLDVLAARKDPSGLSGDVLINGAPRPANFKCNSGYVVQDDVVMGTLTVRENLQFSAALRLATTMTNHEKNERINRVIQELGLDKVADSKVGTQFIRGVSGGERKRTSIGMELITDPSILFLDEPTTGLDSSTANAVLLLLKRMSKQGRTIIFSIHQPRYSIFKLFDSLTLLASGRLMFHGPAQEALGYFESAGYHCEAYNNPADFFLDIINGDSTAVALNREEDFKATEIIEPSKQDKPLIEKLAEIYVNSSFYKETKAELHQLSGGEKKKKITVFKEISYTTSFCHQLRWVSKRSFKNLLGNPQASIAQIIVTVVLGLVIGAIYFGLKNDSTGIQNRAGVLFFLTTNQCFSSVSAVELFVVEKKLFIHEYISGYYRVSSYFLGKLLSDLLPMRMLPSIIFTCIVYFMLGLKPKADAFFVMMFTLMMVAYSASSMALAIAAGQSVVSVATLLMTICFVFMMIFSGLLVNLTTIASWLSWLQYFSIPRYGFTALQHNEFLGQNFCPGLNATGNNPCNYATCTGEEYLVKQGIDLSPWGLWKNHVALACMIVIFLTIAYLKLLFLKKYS

[2] = target: T1, Broad substrate specificity ATP-binding cassette transporter ABCG2; assay: Inhibition of human BCRP expressed in MDCK2 cells assessed as pheophorbide A accumulation treated 30 mins before pheophorbide A addition measured up to 120 mins by flow cytometry; type: cell-based, MDCK-II
[3] = target: T2, ATP-dependent translocase ABCB1 (Homo sapiens, UniProt P08183); assay: Inhibition of MDR1 in human doxorubicin-resistant A2780adr cells assessed as Calcein AM accumulation treated 30 mins before Calcein AM addition measured up to 90 mins by fluorescence assay; type: cell-based, A2780 ADR
T2 sequence (P08183 whole entry): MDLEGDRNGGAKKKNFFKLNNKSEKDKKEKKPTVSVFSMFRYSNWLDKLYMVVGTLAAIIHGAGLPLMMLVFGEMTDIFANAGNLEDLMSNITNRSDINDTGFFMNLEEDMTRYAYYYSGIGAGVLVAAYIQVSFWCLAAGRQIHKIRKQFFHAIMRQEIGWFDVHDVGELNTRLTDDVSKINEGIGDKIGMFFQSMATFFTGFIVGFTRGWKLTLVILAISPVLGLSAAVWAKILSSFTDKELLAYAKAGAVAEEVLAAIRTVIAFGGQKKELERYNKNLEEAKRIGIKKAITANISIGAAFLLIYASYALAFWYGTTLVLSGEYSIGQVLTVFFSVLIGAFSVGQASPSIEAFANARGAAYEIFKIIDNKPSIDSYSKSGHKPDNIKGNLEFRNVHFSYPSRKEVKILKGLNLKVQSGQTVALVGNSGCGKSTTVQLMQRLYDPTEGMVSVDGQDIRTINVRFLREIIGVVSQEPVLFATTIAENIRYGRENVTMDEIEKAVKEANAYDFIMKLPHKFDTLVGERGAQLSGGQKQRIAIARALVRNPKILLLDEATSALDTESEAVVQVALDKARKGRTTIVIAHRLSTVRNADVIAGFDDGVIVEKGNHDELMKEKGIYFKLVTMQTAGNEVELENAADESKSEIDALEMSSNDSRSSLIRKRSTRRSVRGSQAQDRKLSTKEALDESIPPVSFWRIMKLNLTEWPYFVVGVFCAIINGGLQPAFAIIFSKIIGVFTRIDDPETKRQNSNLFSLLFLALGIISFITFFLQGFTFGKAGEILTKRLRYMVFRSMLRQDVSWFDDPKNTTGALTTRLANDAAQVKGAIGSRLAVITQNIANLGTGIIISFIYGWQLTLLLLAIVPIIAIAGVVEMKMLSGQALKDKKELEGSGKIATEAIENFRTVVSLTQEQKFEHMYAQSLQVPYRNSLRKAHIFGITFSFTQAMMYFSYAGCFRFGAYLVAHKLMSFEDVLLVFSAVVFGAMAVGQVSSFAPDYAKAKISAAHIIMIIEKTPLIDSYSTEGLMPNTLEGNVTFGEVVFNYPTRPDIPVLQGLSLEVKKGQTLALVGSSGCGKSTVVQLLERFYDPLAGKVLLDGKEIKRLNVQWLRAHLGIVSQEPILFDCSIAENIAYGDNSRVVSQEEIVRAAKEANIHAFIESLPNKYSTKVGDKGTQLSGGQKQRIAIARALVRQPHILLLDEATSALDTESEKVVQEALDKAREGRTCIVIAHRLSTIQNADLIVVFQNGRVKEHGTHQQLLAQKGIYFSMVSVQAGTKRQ

[4] = test system: BCRP; assay: Therapeutic index, ratio of GI50 for MDCK cells to IC50 for human BCRP expressed in MDCK2 cells; conditions: dog
[5] = Cytotoxicity against MDCK cells after 72 hrs by MTT assay; type: cell-based, Canis lupus familiaris; conditions: dog
How it was run: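 MTT assay in MDCK BCRP and parental MDCK cells: 2500 cells/well, 6 h attachment at 37 °C, 5% CO₂, compounds up to 100 µM for 72 h. MTT (5 mg/ml solution) added for 1 h, then lysis in DMSO. Absorbance read at 544 nm with 710 nm background correction. Controls were 10% DMSO medium and PBS only. GI₅₀ derived.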

[6] = target: MRP1 (Homo sapiens, UniProt P33527); assay: (§1) Inhibition of MRP1 in human 2008 cells assessed as Calcein AM accumulation at 10 uM treated 30 mins before Calcein AM addition measured up to 90 mins by fluorescence assay relative to control; type: cell-based; conditions: human, 2008 cells, probe Calcein AM
Chain of MRP1 (P33527 whole entry): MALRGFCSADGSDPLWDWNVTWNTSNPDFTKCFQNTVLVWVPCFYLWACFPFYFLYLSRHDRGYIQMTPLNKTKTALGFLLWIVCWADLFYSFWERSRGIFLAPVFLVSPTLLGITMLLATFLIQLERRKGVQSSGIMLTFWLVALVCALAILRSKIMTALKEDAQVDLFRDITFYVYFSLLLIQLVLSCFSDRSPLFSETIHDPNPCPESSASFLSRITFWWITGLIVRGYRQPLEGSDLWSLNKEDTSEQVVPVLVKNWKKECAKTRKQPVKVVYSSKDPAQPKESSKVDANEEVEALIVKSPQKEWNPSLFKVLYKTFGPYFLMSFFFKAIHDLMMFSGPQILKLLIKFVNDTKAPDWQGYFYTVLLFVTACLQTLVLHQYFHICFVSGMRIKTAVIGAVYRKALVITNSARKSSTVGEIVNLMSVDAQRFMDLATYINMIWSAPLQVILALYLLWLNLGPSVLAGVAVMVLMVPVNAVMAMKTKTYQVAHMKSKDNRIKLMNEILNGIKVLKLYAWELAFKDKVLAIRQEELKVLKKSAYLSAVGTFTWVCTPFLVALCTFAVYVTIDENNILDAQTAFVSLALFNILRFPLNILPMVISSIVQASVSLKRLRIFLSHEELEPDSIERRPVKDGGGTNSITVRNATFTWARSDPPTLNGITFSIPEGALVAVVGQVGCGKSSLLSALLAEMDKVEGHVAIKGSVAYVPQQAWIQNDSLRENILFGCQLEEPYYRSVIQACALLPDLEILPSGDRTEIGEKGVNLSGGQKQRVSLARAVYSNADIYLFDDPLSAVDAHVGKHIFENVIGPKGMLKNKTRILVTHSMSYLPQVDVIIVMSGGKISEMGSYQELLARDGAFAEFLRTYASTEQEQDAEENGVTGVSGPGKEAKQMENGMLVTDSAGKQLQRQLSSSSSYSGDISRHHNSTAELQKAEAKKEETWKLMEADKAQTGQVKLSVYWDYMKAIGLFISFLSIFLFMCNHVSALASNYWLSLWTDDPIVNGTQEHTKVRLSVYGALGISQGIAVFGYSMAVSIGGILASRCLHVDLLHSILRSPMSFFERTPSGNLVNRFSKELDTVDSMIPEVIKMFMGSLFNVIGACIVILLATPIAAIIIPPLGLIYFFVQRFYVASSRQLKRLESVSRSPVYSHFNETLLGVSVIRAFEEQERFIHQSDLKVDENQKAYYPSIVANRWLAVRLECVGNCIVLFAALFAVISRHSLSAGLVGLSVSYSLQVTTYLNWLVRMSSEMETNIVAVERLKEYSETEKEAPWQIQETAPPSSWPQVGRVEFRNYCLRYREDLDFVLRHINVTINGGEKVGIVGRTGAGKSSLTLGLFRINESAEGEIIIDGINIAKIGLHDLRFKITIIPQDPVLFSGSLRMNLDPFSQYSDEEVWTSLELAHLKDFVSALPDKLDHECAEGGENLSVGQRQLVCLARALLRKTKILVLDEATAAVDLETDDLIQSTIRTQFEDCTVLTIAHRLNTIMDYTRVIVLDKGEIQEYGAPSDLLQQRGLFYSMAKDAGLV

[7] = target: MDR1 (Homo sapiens, UniProt P08183); assay: (§2) Inhibition of MDR1 in human doxorubicin-resistant A2780adr cells assessed as Calcein AM accumulation at 10 uM treated 30 mins before Calcein AM addition measured up to 90 mins by fluorescence assay relative to control; type: cell-based, A2780 ADR; conditions: doxorubicin-resistant A2780adr cells, probe Calcein AM
Chain of MDR1 (P08183 whole entry): as the sequence (P08183 whole entry) above

[8] = test system: MDCK-II; assay: Increase of plasma membrane expression of BCRP expressing reporter gene GFP in BCRP-MDCK2 cells at 0.5 to 1.8 uM after 72 hrs by fluorescence assay; type: functional, cell-based; conditions: Canis lupus familiaris, in the assay text read “total expression” for “plasma membrane expression”
How it was run: (§3)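 MDCK II cells transfected with human wild-type BCRP cDNA C-terminally fused to GFP. Seeded at 100,000 cells/well and treated 4 h later at final 0.5, 1.0 and 1.8 µM for 72 h at 37 °C. Surface BCRP measured by 5D3 antibody binding (FL2, 585 nm) and total BCRP by GFP (FL1, 520 nm) on a flow cytometer, gated on scatter. Geometric means normalized to untreated cells as 100%.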

[9] = Reduction of plasma membrane expression of BCRP expressing reporter gene GFP in BCRP-MDCK2 cells at 0.5 to 1.8 uM after 72 hrs by fluorescence assay relative to control; type: functional, cell-based; design: scale not given: the % may be the effect or the level left; conditions: Canis lupus familiaris, MDCK-II; how it was run: as §3
[10] = target: Multidrug resistance-associated protein 1 (Homo sapiens, UniProt P33527); assay: as §1; type: cell-based; conditions: human, 2008, 10 µM
Chain of Multidrug resistance-associated protein 1 (P33527 whole entry): as the sequence (P33527 whole entry) above

[11] = target: T2, ATP-dependent translocase ABCB1; assay: as §2; type: cell-based, A2780 ADR; conditions: a2780 adr, 10 µM
[12] = target: T1, Broad substrate specificity ATP-binding cassette transporter ABCG2; assay: Reversal of human BCRP-mediated multidrug resistant in MDCK2 cells assessed as increase of Hoechst 33342-induced cytotoxicity at 1 to 5 uM after 72 hrs by MTT assay; type: cell-based; conditions: mdck-ii
How it was run: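 MDR reversal by MTT assay in MDCK BCRP cells with compounds at final 1 µM and 5 µM. Dose–response curves to Hoechst 33342 were compared with and without inhibitor and against sensitive MDCK cells. Conditions as for the MTT cytotoxicity assay: 2500 cells/well, 72 h, absorbance at 544/710 nm.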

| IC50 [1] | IC50 [2] | inhibition at 90 min, 10 µM [6] | inhibition at 90 min, 10 µM [7] | SMILES | further results |
| --- | --- | --- | --- | --- | --- |
| 1730 nM | 2320 nM |  |  | COc1cc2ncnc(Nc3cccc(Br)c3)c2cc1OC |  |
| 140 nM | 110 nM | > 50% | > 50% | COc1ccc(-c2nc(Nc3cccc(O)c3)c3ccccc3n2)cc1OC | IC50 [3]: 18200 nM; selectivity ratio ([4]; mdck2): 33; GI50 at 72 h [5]: 4610 nM |
| 290 nM | 400 nM | > 50% | > 50% | COc1ccc(-c2nc(Nc3cccc(Br)c3)c3ccccc3n2)cc1OC | IC50 [3]: 11800 nM |
| 670 nM | 860 nM |  |  | COc1cc2nc(Nc3cccc(Br)c3)nc(Nc3cccc(Br)c3)c2cc1OC |  |
| 1080 nM | 1480 nM |  |  | Brc1cccc(Nc2ncnc3ccccc23)c1 |  |
|  |  | > 50% | > 50% | COc1ccc(-c2nc(Nc3cccc([N+](=O)[O-])c3)c3ccccc3n2)cc1OC | IC50 [3]: 9560 nM; GI50 at 72 h [5]: 20800 nM; Activity [8]: Active; Activity [9]: 75% |
| 4790 nM | 3380 nM |  |  | COc1ccc(Nc2ncnc3ccccc23)cc1OC |  |
| 1130 nM | 890 nM |  |  | O=[N+]([O-])c1cccc(Nc2ncnc3ccccc23)c1 | selectivity ratio [4]: 16; GI50 at 72 h [5]: 18300 nM; Activity [8]: Active; Activity [9]: inactive |
| 1060 nM | 930 nM |  |  | COc1cc2ncnc(Nc3cccc(C#N)c3)c2cc1OC |  |
| 1740 nM | 1520 nM |  |  | COc1ccc(Nc2nc(Nc3ccc(OC)c(OC)c3)c3cc(OC)c(OC)cc3n2)cc1OC |  |
|  |  |  |  | COc1cc2ncnc(Nc3ccc(F)c(Cl)c3)c2cc1OCCCN1CCOCC1 [GEFITINIB] | GI50 at 72 h [5]: 1450 nM; Activity [8]: Active; Activity [9]: Active |
| 260 nM | 290 nM | > 50% | > 50% | COc1ccc(-c2nc(Nc3ccccc3O)c3ccccc3n2)cc1OC |  |
| 7380 nM | 3790 nM |  |  | COc1ccc(Nc2ncnc3cc(OC)c(OC)cc23)cc1OC |  |
| 480 nM | 470 nM |  |  | COc1cc2nc(Nc3cccc(C#N)c3)nc(Nc3cccc(C#N)c3)c2cc1OC |  |
| 330 nM | 320 nM |  |  | COc1cc2nc(Nc3cccc([N+](=O)[O-])c3)nc(Nc3cccc([N+](=O)[O-])c3)c2cc1OC |  |
|  |  | > 50% | > 50% | COc1ccc(-c2nc(Nc3cccc(C#N)c3)c3ccccc3n2)cc1OC |  |

| IC50 [1] | IC50 [2] | inhibition at 90 min, 10 µM [6] | inhibition at 90 min, 10 µM [7] | SMILES | further results |
| --- | --- | --- | --- | --- | --- |
| 940 nM | 1550 nM |  |  | FC(F)(F)c1cccc(Nc2ncnc3ccccc23)c1 |  |
| 810 nM | 910 nM |  |  | COc1cc2ncnc(Nc3cccc([N+](=O)[O-])c3)c2cc1OC | selectivity ratio [4]: 1.85; GI50 at 72 h [5]: 1500 nM; Activity [8]: inactive; Activity [9]: 60% |
| 3800 nM | 3970 nM |  |  | COc1cc2ncnc(Nc3ccccc3[N+](=O)[O-])c2cc1OC |  |
| 800 nM | 610 nM |  |  | COc1cc2nc(Nc3cccc(C(F)(F)F)c3)nc(Nc3cccc(C(F)(F)F)c3)c2cc1OC |  |
|  |  |  |  | O=[N+]([O-])c1cccc(Nc2nc(-c3ccccc3)nc3ccccc23)c1 | GI50 at 72 h [5]: 67800 nM; inhibition (INH) [10]: Not Active; Activity [8]: Active; inhibition (INH) [11]: Not Active; Activity [9]: inactive |
| 640 nM | 1550 nM | > 50% | > 50% | COc1ccc(-c2nc(Nc3ccccc3[N+](=O)[O-])c3ccccc3n2)cc1OC |  |
| 420 nM | 610 nM | > 50% | > 50% | COc1ccc(Nc2nc(-c3ccc(OC)c(OC)c3)nc3ccccc23)cc1OC | IC50 [3]: 3490 nM |
| 2920 nM | 2460 nM |  |  | COc1cc2ncnc(Nc3ccc([N+](=O)[O-])cc3)c2cc1OC |  |
| 1990 nM | 4090 nM | > 50% | > 50% | COc1ccc(-c2nc(Nc3ccccc3)c3ccccc3n2)cc1OC |  |
| 1180 nM | 2030 nM |  |  | N#Cc1cccc(Nc2ncnc3ccccc23)c1 |  |
|  |  |  |  | Brc1cccc(Nc2nc(-c3ccccc3)nc3ccccc23)c1 | IC50 [3]: 12400 nM |
| 2400 nM | 1980 nM |  |  | COc1cc2ncnc(Nc3cccc(C(F)(F)F)c3)c2cc1OC |  |
| 150 nM |  |  |  | Oc1cccc(Nc2nc(-c3ccccc3)nc3ccccc23)c1 | selectivity ratio ([4]; mdck2): 340; GI50 at 72 h [5]: 51100 nM; inhibition (INH) [10]: Not Active; Activity [12]: Active; inhibition (INH) [11]: Not Active |
| 300 nM | 240 nM | > 50% | > 50% | COc1ccc(-c2nc(Nc3cccc(C(F)(F)F)c3)c3ccccc3n2)cc1OC |  |
| 470 nM | 680 nM | > 50% | > 50% | COc1ccc(-c2nc(Nc3ccc(O)cc3)c3ccccc3n2)cc1OC |  |
